This is an account of results in ChEMBL document CHEMBL1146071, “2,4-diaminopyrimidine derivatives as potent growth hormone secretagogue receptor antagonists” (J Med Chem, 2006).

For data set [1], the target named is T1, Growth hormone secretagogue receptor type 1 (Homo sapiens, UniProt Q92847). The experiment in a line: Displacement of [125I]ghrelin from human GHS receptor expressed in CHOK cells. It counts as cell-based. The procedure, abridged: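 Membranes from CHO-K cells expressing human ghrelin receptor, prepared by sonication and a 60000g spin. Filtered onto PEI-soaked GF/C, washed cold, scintillation counted; percent inhibition, sigmoidal fit for IC50.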
In general terms: Loss of bound radioactivity is the signal in a displacement assay; it reports binding, not function.

Data set [2] addresses T1, Growth hormone secretagogue receptor type 1. Briefly: Antagonist activity at human GHS receptor by inhibition of ghrelin-induced intracellular calcium flux in CHOK cells. The format is functional, cell-based. An outline of the steps: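 CHO-K cells stably expressing human GHS-R, grown in Ultra-CHO medium with 1% dialyzed FCS and 400 µg/mL G418, plated to confluency overnight. Loaded with Fluo-4 AM plus probenecid for 1-3 h in the dark at RT, then washed. On FLIPR (ex 488/em 520 nm), compound added first and read 3 min, then ghrelin added and read another 3 min. Duplicate or triplicate wells; sigmoidal fit for IC50.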
For orientation: Calcium assays in cells follow changes in intracellular calcium, usually with a dye or a luminescent sensor.

A short description of data set [3]: AUC in Sprague-Dawley rat at 5 mg/kg, iv. It counts as ADME, organism-based, Plasma. More on the design: dose 5 mg/kg, route intravenous. Conditions: Sprague-Dawley, plasma. The procedure, abridged:
(§1)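 Rats dosed at 5 mg/kg: iv for AUC (µg·h/mL), clearance (L/h·kg) and Cmax (µg/mL); oral for bioavailability unless stated otherwise. Brain (µg/g) and plasma levels taken at 1 and 8 h. Mean of n = 3.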

A short description of data set [4]: Plasma clearance in Sprague-Dawley rat at 5 mg/kg, iv. It counts as ADME, organism-based. Set-up: dose 5 mg/kg, route intravenous. An outline of the steps:
as §1

The nature of data set [5]: Half life in Sprague-Dawley rat at 5 mg/kg. More on the design: dose 5 mg/kg. Conditions: in vivo. It counts as ADME, organism-based. An outline of the steps: as §1
Data set [6] in a line: Cmax in Sprague-Dawley rat at 5 mg/kg, iv. It counts as ADME, organism-based. Set-up: dose 5 mg/kg, route intravenous. The following applies: in vivo. The procedure, abridged:
as §1

Data set [7] is described as follows: Oral bioavailability in Sprague-Dawley rat at 5 mg/kg. The following applies: in vivo. The format is ADME, organism-based. The procedure, abridged:
as §1

Data set [8] is described as follows: Concentration in Sprague-Dawley rat brain at 5 mg/kg after 1 hr. It counts as ADME, organism-based. More on the design: dose 5 mg/kg. Conditions: read-out: Ct. An outline of the steps: as §1
The nature of data set [9]: Plasma concentration in Sprague-Dawley rat at 5 mg/kg after 1 hr. The format is ADME, organism-based. More on the design: dose 5 mg/kg. An outline of the steps:
as §1

Data set [10] in a line: Concentration in Sprague-Dawley rat brain at 30 mg/kg, ip after 1 hr. The format is ADME, organism-based. Set-up: dose 30 mg/kg, route intraperitoneal. The following applies: read-out: Ct. An outline of the steps:
(§2)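 Rats given 30 mg/kg ip. Brain (µg/g) and plasma levels measured at 1 and 8 h after dosing.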

A short description of data set [11]: Concentration in Sprague-Dawley rat brain at 30 mg/kg, ip after 8 hrs. It counts as ADME, organism-based. The following applies: read-out: Ct. More on the design: dose 30 mg/kg, route intraperitoneal. An outline of the steps: as §2
Data set [12] is described as follows: Plasma concentration in Sprague-Dawley rat at 30 mg/kg, ip after 1 hr. It counts as ADME, organism-based. More on the design: dose 30 mg/kg, route intraperitoneal. An outline of the steps:
as §2

Data set [13] can be described thus: Plasma concentration in Sprague-Dawley rat at 30 mg/kg, ip after 8 hrs. The format is ADME, organism-based. Set-up: dose 30 mg/kg, route intraperitoneal. The procedure, abridged:
as §2

A short description of data set [14]: Concentration in Sprague-Dawley rat brain at 5 mg/kg after 8 hrs. It counts as ADME, organism-based. Set-up: dose 5 mg/kg. The following applies: read-out: Ct. An outline of the steps:
as §1

Data set [15] in a line: Plasma concentration in Sprague-Dawley rat at 5 mg/kg after 8 hrs. The format is ADME, organism-based. Set-up: dose 5 mg/kg. The procedure, abridged:
as §1

pIC50: −log10 of the molar value.

T1 sequence (Q92847 whole entry): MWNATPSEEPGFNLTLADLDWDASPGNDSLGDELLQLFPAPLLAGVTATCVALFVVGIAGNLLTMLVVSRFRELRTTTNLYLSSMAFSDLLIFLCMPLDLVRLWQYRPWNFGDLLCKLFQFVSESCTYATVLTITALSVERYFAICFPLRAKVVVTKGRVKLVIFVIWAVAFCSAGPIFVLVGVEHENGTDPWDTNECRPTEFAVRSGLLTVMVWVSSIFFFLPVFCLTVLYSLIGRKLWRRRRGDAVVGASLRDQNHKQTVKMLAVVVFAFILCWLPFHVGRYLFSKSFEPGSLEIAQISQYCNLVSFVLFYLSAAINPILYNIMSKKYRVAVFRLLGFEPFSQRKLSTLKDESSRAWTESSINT

As a reminder, the pIC50 is −log10 of the IC50, conventionally taken in molar units. For `CCc1nc(N)nc(N)c1-c1ccc(CNc2ccc(S(C)(=O)=O)cc2)cc1`, the pIC50 in data set [1] was 8.01; in data set [2], 6.92.
With `CCc1nc(N)nc(N)c1-c1ccc(NCc2ccnc(Cl)c2)cc1`, the pIC50 in data set [1] is 6.96; in data set [2], 6.66.
As a reminder, the AUC is concentration integrated over time. Read a high AUC as high exposure. The clearance is a measure of how efficiently the substance is removed, as volume per time. Higher therefore signals a high capacity for elimination. The half-life is the time needed for the level to fall by half in the phase considered. Higher therefore signals slow decline. For orientation: Cmax means the peak of the concentration-time curve. The term bioavailability denotes dose-corrected exposure relative to a reference, in per cent. The low end stands for poor availability, the high end for good availability. On to `CCc1nc(N)nc(N)c1-c1ccc(NCc2ccc([N+](=O)[O-])cc2)cc1`, for which the pIC50 is 7.96 in data set [1] and 7.64 in data set [2]. In addition, the AUC in data set [3] was found to be 1600 ng·h/mL. In addition, the clearance in [4] is 43.3 mL/min/kg. Further, the half-life in data set [5] was 5.5 h. This molecule registered a Cmax in [6] of 140 ng/mL. This molecule yielded a bioavailability in [7] of 68%. Besides, the concentration at 1 h in data set [8] came out at 530 ng/g; in data set [9], 270 ng/mL.
Take `Nc1nc(N)c(-c2ccc(NCc3ccccc3)cc2)c(COCc2ccccc2)n1`: the pIC50 in [1] is 7.30; in data set [2], 6.01.
For `CCc1nc(N)nc(N)c1-c1ccc(NCc2cc(F)c(S(C)(=O)=O)c(F)c2)cc1` the same measures were 8.62 and 7.35.
For `Nc1nc(N)c(-c2ccc(NCc3cc(F)c(S(=O)(=O)C(F)(F)F)c(F)c3)cc2)c(COCc2ccccc2)n1` the same measures were 9.00 and 7.07.
For `CCc1nc(N)nc(N)c1-c1ccc(NCc2ccc(S(C)(=O)=O)cc2)c(Br)c1` the same measures were 8.24 and 7.38.
In the case of `Nc1nc(N)c(-c2ccc(NCc3csc(Cl)c3)cc2)c(COCc2ccccc2)n1`, the pIC50 in data set [1] was 8.20; in data set [2], 6.77.
For `CC(=O)c1ccc(CNc2ccc(-c3c(N)nc(N)nc3COCc3ccccc3)cc2)cc1` the same measures were 8.92 and 8.00.
For the molecule `CS(=O)(=O)c1ccc(CNc2ccc(-c3c(N)nc(N)nc3COCc3ccccc3)cc2)cc1`, in data set [2], the pIC50 was 8.14.
Regarding `Nc1nc(N)c(-c2ccc(NCc3ccc(C(F)(F)F)cc3)cc2)c(COCc2ccccc2)n1`, the negative-log IC50 (pIC50) was 8.54 in data set [1] and 7.01 in data set [2].
For `Nc1nc(N)c(-c2ccc(NCc3ccc(Cl)s3)cc2)c(COCc2ccccc2)n1` the same measures were 7.37 and 6.49.
For `COc1ccc(CNc2ccc(-c3c(N)nc(N)nc3COCc3ccccc3)cc2)cc1` the same measures were 8.11 and 7.05.
With `Nc1nc(N)c(-c2ccc(NCc3ccnc(Cl)c3)cc2)c(COCc2ccccc2)n1`, the values for the pIC50 in data set [1] and in data set [2] were 8.82 and 8.44, respectively.
As for `CCc1nc(N)nc(N)c1-c1ccc(N(C)Cc2ccc(S(C)(=O)=O)cc2)cc1`, the results for the pIC50 in data set [1] and in data set [2] were 8.43 and 7.49, respectively. The AUC in data set [3] was determined as 2700 ng·h/mL. The clearance in data set [4] was 16.5 mL/min/kg. In data set [5], this molecule had a half-life of 3.8 h. In [6], this molecule returned a Cmax of 430 ng/mL. In data set [7], the bioavailability was determined as 53%. Moreover, the concentration at 1 h in [8] turned out to be 40 ng/g; in data set [9], 1280 ng/mL.
Turning to `CCc1nc(N)nc(N)c1-c1ccc(NCc2ccc(S(C)(=O)=O)cc2)c(Cl)c1`, the pIC50 in [1] is 8.38; in data set [2], 7.96. Further, the AUC in data set [3] was 2700 ng·h/mL. The molecule also had a clearance in [4] of 26.7 mL/min/kg. Also, the half-life in [5] is 8.7 h. This molecule showed a Cmax in data set [6] of 160 ng/mL. This molecule also returned a bioavailability in data set [7] of 78%. Moreover, the concentration at 1 h in [8] worked out at 30 ng/g; in [9] it was 1040 ng/mL.
Turning to `N#Cc1ccc(CNc2ccc(-c3c(N)nc(N)nc3COCc3ccccc3)cc2)cc1`, the figures for the pIC50 in data set [1] and in data set [2] were 8.55 and 7.72, respectively.
Regarding `CCc1nc(N)nc(N)c1-c1ccc(CNc2ccc([N+](=O)[O-])cc2)cc1`, the pIC50 in data set [1] was 8.04; in data set [2] it was 6.72.
Consider `Nc1nc(N)c(-c2ccc(NCc3ccc(Cl)cc3)cc2)c(CCc2ccccc2)n1`, for which the pIC50 was 5.50 in [1] and 5.47 in [2]. Besides, the concentration at 1 h in data set [10] turned out to be 1340 ng/g; in data set [12], 800 ng/mL. Moreover, the concentration at 8 h in data set [11] was 400 ng/g; in data set [13] it was 90 ng/mL.
As for `Nc1nc(N)c(-c2ccc(NCc3ccc([N+](=O)[O-])cc3)cc2)c(COCc2ccccc2)n1`, the pIC50 in data set [1] is 9.70; in data set [2], 8.24.
For `CCc1nc(N)nc(N)c1-c1ccc(NCc2cc(F)c(S(=O)(=O)C(F)(F)F)c(F)c2)cc1` the same measures were 7.68 and 6.16.
For `CCc1nc(N)nc(N)c1-c1ccc(NCc2ccc(C(C)=O)cc2)cc1`, the pIC50 was 7.24 in [1] and 6.96 in data set [2]. This molecule registered an AUC in [3] of 680 ng·h/mL. The same molecule had a clearance in data set [4] of 61.7 mL/min/kg. The half-life in data set [5] is 2.4 h. This molecule also showed a Cmax in data set [6] of 140 ng/mL. Further, the bioavailability in data set [7] came to 51%. In addition, the concentration at 1 h worked out at 420 ng/g in data set [8] and 120 ng/mL in [9].
Consider `Nc1nc(N)c(-c2ccc(NCc3ccncc3)cc2)c(COCc2ccccc2)n1`, for which the pIC50 was 7.68 in [1] and 7.07 in data set [2].
Regarding `Nc1nc(N)c(-c2ccc(NCc3cnc4ccccc4c3)cc2)c(COCc2ccccc2)n1`, the values for the pIC50 in data set [1] and in data set [2] were 6.89 and 6.11, respectively.
As to `CCc1nc(N)nc(N)c1-c1ccc(NCc2ccc(S(C)(=O)=O)cc2)cc1`, the results for the pIC50 in [1] and in [2] were 8.13 and 7.92, respectively. Further, the AUC in data set [3] was 2800 ng·h/mL. Besides, in data set [4], the clearance was 15.7 mL/min/kg. The molecule also showed a half-life in [5] of 6.6 h. The molecule also came in with a Cmax in [6] of 320 ng/mL. Moreover, the bioavailability in data set [7] turned out to be 52%. For the same molecule, the concentration at 1 h in data set [8] was determined as 50 ng/g; in [9], 1020 ng/mL.
In the case of `CCc1nc(N)nc(N)c1-c1ccc(NCc2ccc(C(C)O)cc2)cc1` (stereo not given), the pIC50 is 7.89 in data set [1] and 6.96 in data set [2].
On to `CCc1nc(N)nc(N)c1-c1ccc(NCc2ccc(Cl)cc2)cc1`, for which the pIC50 is 6.51 in data set [1] and 5.86 in data set [2]. This molecule also showed an area under the curve (AUC) in data set [3] of 2200 ng·h/mL. The clearance in [4] was 30 mL/min/kg. The molecule also had a half-life in data set [5] of 5.2 h. Moreover, the highest level in [6] (Cmax) was 170 ng/mL. This molecule also yielded a bioavailability in data set [7] of 76%. The concentration at 1 h is 2740 ng/g in data set [8] and 250 ng/mL in data set [9]. In addition, the concentration at 8 h in data set [14] came to 600 ng/g; in data set [15], 110 ng/mL.
Consider `CCc1nc(N)nc(N)c1-c1ccc(CNc2ccc(Cl)cc2)cc1`, for which the pIC50 in data set [1] is 6.52; in data set [2], 5.50.
For `CCc1nc(N)nc(N)c1-c1ccc(NCc2csc(Cl)c2)cc1` the same measures were 6.54 and 6.10.
For `CS(=O)(=O)c1ccc(COc2ccc(-c3c(N)nc(N)nc3COCc3ccccc3)cc2)cc1` the same measures were 8.16 and 7.32.
For `N#Cc1ccc(COc2ccc(-c3c(N)nc(N)nc3COCc3ccccc3)cc2)cc1` the same measures were 7.08 and 5.44.
On to `CC(C)(C)CNc1ccc(-c2c(N)nc(N)nc2COCc2ccccc2)cc1`, for which the pIC50 in data set [1] was 7.17; in [2] it was 6.15.
As for `Nc1nc(N)c(-c2ccc(CNc3ccc([N+](=O)[O-])cc3)cc2)c(COCc2ccccc2)n1`, the figures for the pIC50 in data set [1] and in data set [2] were 9.10 and 7.80, respectively.
In the case of `CCc1nc(N)nc(N)c1-c1ccc(NCc2ccc(C#N)cc2)cc1`, the pIC50 is 6.80 in [1] and 6.11 in data set [2].
